Activity calls are given as the source filed them. No cut-off for these calls is given here.
How the values were obtained:
[1] = biological target: T1, Bifunctional epoxide hydrolase 2 (Homo sapiens) (UniProt P34913); assay: Inhibition of soluble epoxide hydrolase (unknown origin) using PHOME as substrate at 100 uM measured for 1 hr by fluorescence assay relative to control
T1 sequence (whole entry): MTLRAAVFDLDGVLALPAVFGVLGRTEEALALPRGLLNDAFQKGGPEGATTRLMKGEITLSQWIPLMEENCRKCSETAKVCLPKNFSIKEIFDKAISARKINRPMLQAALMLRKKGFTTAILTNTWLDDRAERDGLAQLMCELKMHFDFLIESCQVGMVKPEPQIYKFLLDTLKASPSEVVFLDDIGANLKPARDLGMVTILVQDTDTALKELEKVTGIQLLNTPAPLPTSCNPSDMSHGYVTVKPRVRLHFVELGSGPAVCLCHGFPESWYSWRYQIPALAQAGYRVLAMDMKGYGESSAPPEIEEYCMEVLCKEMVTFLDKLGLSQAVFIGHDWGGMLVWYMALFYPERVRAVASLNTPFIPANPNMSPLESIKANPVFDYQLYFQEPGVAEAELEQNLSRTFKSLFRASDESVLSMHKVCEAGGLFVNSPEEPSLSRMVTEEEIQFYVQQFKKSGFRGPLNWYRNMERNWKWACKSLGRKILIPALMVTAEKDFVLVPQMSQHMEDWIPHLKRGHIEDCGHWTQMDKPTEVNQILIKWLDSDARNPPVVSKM
Outline: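 sEH (31.6 ng/mL) mixed with compound in MeOH in 25 mM Bis-Tris-HCl, pH 7.0, with 0.1 mg/mL BSA; 40 μM PHOME substrate (stock added) started the reaction at 37 °C. Fluorescence read at ex 330/em 465 nm for 1 h. Activity (%) taken from the signal change between 0 and 40 min, relative to the uninhibited control. Positive control AUDA.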

[2] = biological target: T2, Bifunctional epoxide hydrolase 2 (Homo sapiens, UniProt P34913); assay: Inhibition of soluble epoxide hydrolase (unknown origin) using PHOME as substrate measured for 1 hr by fluorescence assay
T2 sequence (P34913 whole entry): T1 sequence (whole entry)

[3] = biological target: T1, Bifunctional epoxide hydrolase 2 (Homo sapiens); assay: Non-competitive inhibition of soluble epoxide hydrolase (unknown origin) using PHOME as substrate measured for 1 hr by Lineweaver-Burk plot analysis
[4] = biological target: T1, Bifunctional epoxide hydrolase 2 (Homo sapiens); assay: Mixed inhibition of soluble epoxide hydrolase (unknown origin) using PHOME as substrate measured for 1 hr by Lineweaver-Burk plot analysis
[5] = biological target: T1, Bifunctional epoxide hydrolase 2 (Homo sapiens); assay: Competitive inhibition of soluble epoxide hydrolase (unknown origin) using PHOME as substrate measured for 1 hr by Lineweaver-Burk plot analysis

| Structure (SMILES) | inhibition [1] | IC50 [2] | inhibition [3] | inhibition [4] | inhibition mode [5] |
| --- | --- | --- | --- | --- | --- |
| CC(=O)O[C@H]1[C@H](O[C@H]2CC[C@]34C[C@]35CC[C@]3(C)[C@H]6[C@H](C)C[C@H]7O[C@@]6(O[C@H]7C(C)(C)O)[C@H](O)[C@@]3(C)C5=CC[C@H]4C2(C)C)OC[C@@H](O)[C@@H]1O | 64.9% | 60.9 µM |  |  |  |
| CC(=O)O[C@H](C[C@@H](C)[C@H]1C(=O)[C@H](O)[C@@]2(C)C3=CC[C@H]4C(C)(C)[C@@H](O[C@@H]5OC[C@@H](O)[C@H](O)[C@H]5O)CC[C@@]45C[C@@]35CC[C@]12C)[C@@H](O)C(C)(C)O | 72.4% | 5.2 µM | Active |  |  |
| C[C@@H]1C[C@]23OCC(C)(O)[C@H]2O[C@@]2(O3)[C@H]1[C@@]1(C)CC[C@@]34C[C@@]35CC[C@H](O[C@@H]3OC[C@@H](O)[C@H](O)[C@H]3O)C(C)(C)[C@@H]5CC=C4[C@]1(C)[C@H]2O (some centres undefined) | 63.2% | 14.6 µM |  | Active |  |
| CC(=O)OC(C)(C)[C@H]1O[C@@]23O[C@@H]1C[C@@H](C)[C@@H]2[C@@]1(C)CC[C@@]24C[C@@]25CC[C@H](O[C@@H]2OC[C@@H](O)[C@H](O)[C@H]2O)C(C)(C)[C@@H]5CC=C4[C@]1(C)[C@H]3O | 76.7% | 24 µM |  |  | Active |
| CC(=O)O[C@H]([C@H]1C[C@@H](C)[C@H]2[C@@](O)(O1)[C@H](O)[C@@]1(C)[C@@H]3CC[C@H]4C(C)(C)[C@@H](O[C@@H]5OC[C@@H](O)[C@H](O)[C@H]5O)CC[C@@]45C[C@@]35CC[C@]21C)C(C)(C)O | 66.1% | 0.4 µM |  |  | Active |
| C[C@H]1[C@H]2[C@@H](O[C@@]3(O)[C@@H]1OC(C)(C)[C@H]3O)[C@H](O)[C@@]1(C)[C@@H]3CC[C@H]4C(C)(C)[C@@H](O[C@@H]5OC[C@@H](O)[C@H](O)[C@H]5O)CC[C@@]45C[C@@]35CC[C@]21C | 70.2% | 4.4 µM |  |  | Active |

More lines, now with the values ahead:

| inhibition [1] | IC50 [2] | inhibition [3] | inhibition [4] | inhibition mode [5] | Structure (SMILES) |
| --- | --- | --- | --- | --- | --- |
| 75.6% | 0.4 µM |  |  | Active | COC(C)(C)[C@H]1O[C@@]23O[C@@H]1C[C@@H](C)[C@@H]2[C@@]1(C)CC[C@@]24C[C@@]25CC[C@H](O[C@@H]2OC[C@@H](O)[C@H](O)[C@H]2O)C(C)(C)[C@@H]5CC=C4[C@]1(C)[C@H]3O |
| 69.6% | 8.6 µM | Active |  |  | C[C@@H]1CC(=O)[C@H](O)[C@]2(O)[C@H]1[C@@]1(C)CC[C@@]34C[C@@]35CC[C@H](O[C@@H]3OC[C@@H](O)[C@H](O)[C@H]3O)C(C)(C)[C@@H]5CC=C4[C@]1(C)[C@H]2O |
| 61.9% | 18.5 µM | Active |  |  | C[C@@H]1C[C@H]2O[C@]3(O[C@H]2C(C)(C)O)[C@H]1[C@@]1(C)[C@H](O)C[C@@]24C[C@@]25CC[C@H](O[C@@H]2OC[C@@H](O)[C@H](O)[C@H]2O)C(C)(C)[C@@H]5CC=C4[C@]1(C)[C@H]3O |
| 84.8% | 10.7 µM |  |  | Active | C[C@@H]1C[C@H]([C@@H](O)C(C)(C)O)O[C@]2(O)[C@H]1[C@@]1(C)CC[C@@]34C[C@@]35CC[C@H](O[C@@H]3OC[C@@H](O)[C@H](O)[C@H]3O)C(C)(C)[C@@H]5CC=C4[C@]1(C)[C@H]2O |
